Experimental data published in ChEMBL document CHEMBL5154945, “Discovery and Optimization of Pyrrolopyrimidine Derivatives as Selective Disruptors of the Perinucleolar Compartment, a Marker of Tumor Progression toward Metastasis” (J Med Chem, 2022).
The source made the active and inactive calls.

How the values were obtained:
PC-3M [1] = experiment: Antiproliferative activity against human PC-3M cells expressing PTB/GFP fusion protein assessed as inhibition of nucleolar volume measured after 24 hrs by Nucleolar-id Green Detection based confocal microscopic analysis; type: functional, cell-based
HOP-62 = experiment: Anticancer activity against human HOP-62 cells assessed as cell growth inhibition; type: functional, cell-based; conditions: dose 1-100 µM, DDE = dose-dependent effect
[2] = mouse, in vivo, ip, 50 mg/kg, 48 h
MDA-MB-468 = experiment: Anticancer activity against human MDA-MB-468 cells assessed as cell growth inhibition; type: functional, cell-based; conditions: dose 1-100 µM, DDE = dose-dependent effect
[3] = biological target: Alpha-2C adrenergic receptor (Homo sapiens, UniProt P18825); experiment: Binding affinity to alpha2C receptor (unknown origin) by radioligand displacement assay
[4] = biological target: Sigma intracellular receptor 2 (Homo sapiens, UniProt Q5BJF2); experiment: Binding affinity to sigma2 receptor (unknown origin) by radioligand displacement assay
[5] = biological target: Beta-1 adrenergic receptor (Homo sapiens) (UniProt P08588); experiment: Binding affinity to beta1 receptor (unknown origin) at 10000 nM by radioligand displacement assay relative to control
[6] = Microsomal stability in CD1 mouse liver microsomes assessed as half life measured upto 60 mins in presence of NADPH by LC-MS analysis; conditions: CD1, mouse, liver microsomes
[7] = biological target: 5-hydroxytryptamine receptor 2B (Homo sapiens) (UniProt P41595); experiment: Binding affinity to 5-HT2B receptor (unknown origin) at 10000 nM by radioligand displacement assay relative to control
COLO 205 = experiment: Anticancer activity against human COLO 205 cells assessed as cell growth inhibition; type: functional, cell-based; conditions: dose 1-100 µM, DDE = dose-dependent effect
[8] = biological target: Mu-type opioid receptor (Homo sapiens) (UniProt P35372); experiment: Binding affinity to MOR receptor (unknown origin) at 10000 nM by radioligand displacement assay relative to control
HCC 2998 = experiment: Anticancer activity against human HCC 2998 cells assessed as cell growth inhibition; type: functional, cell-based; conditions: dose 1-100 µM, DDE = dose-dependent effect
[9] = biological target: Sigma non-opioid intracellular receptor 1 (Homo sapiens) (UniProt Q99720); experiment: Binding affinity to sigma1 receptor (unknown origin) at 10000 nM by radioligand displacement assay relative to control
RXF 393 = experiment: Anticancer activity against human RXF 393 cells assessed as cell growth inhibition; type: functional, cell-based; conditions: dose 1-100 µM, DDE = dose-dependent effect
[10] = biological target: Beta-3 adrenergic receptor (Homo sapiens) (UniProt P13945); experiment: Binding affinity to beta3 receptor (unknown origin) at 10000 nM by radioligand displacement assay relative to control
[11] = Cmax in female BALB/c mouse at 25 mg/kg, ip at 30 min by L-MS/MS analysis; type: ADME, organism-based; design: dose 25 mg/kg, time 30 min, route ip; conditions: in vivo, 0.5 h
Method in brief: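 Fed female BALB/c mice, about 6–8 weeks old and 25–30 g, received a single IP dose of 5 or 25 mpk in NMP/PEG400/HP-β-CD aqueous vehicle (0.5 mg/mL for the 5 mpk dose). Three mice per time point were sampled up to 48 h by retro-orbital bleed under isoflurane into K2EDTA. Plasma was spun at 2000 g, 4 °C, frozen at -80 °C, and assayed by LC/MS/MS.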

[12] = mouse, in vivo, ip, 50 mg/kg, 48 h; remark: listed apart in the source
[13] = biological target: 5-hydroxytryptamine receptor 1A (Homo sapiens) (UniProt P08908); experiment: Binding affinity to 5-HT1A receptor (unknown origin) at 10000 nM by radioligand displacement assay relative to control
NCI-H322M = experiment: Anticancer activity against human NCI-H322M cells assessed as cell growth inhibition; type: functional, cell-based; conditions: dose 1-100 µM, DDE = dose-dependent effect
[14] = biological target: Alpha-1B adrenergic receptor (Homo sapiens) (UniProt P35368); experiment: Binding affinity to alpha1B receptor (unknown origin) at 10000 nM by radioligand displacement assay relative to control
PC-3M [15] = experiment: Antiproliferative activity against human PC-3M cells expressing PTB/GFP fusion protein assessed as cell growth inhibition at 0.1 to 10 uM and measured every four hrs for 130 hrs by IncuCyte zoom live cell analysis; type: functional, cell-based; conditions: dose 0.1-10 µM
Method in brief: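 PC3M cells stably expressing GFP-PTB, grown in DMEM with 10% FBS and 1% penicillin/streptomycin, seeded at 1.25×10^4 cells/ml in 384-well plates and left overnight at 37 °C, 5% CO2. Compound added in DMEM to give 11 final concentrations from 10 nM to 20 μM. Brightfield images were taken every 4 h for about 130 h and scored as percent confluence.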

NCI/ADR-RES = experiment: Anticancer activity against human NCI/ADR-RES cells assessed as cell growth inhibition; type: functional, cell-based; conditions: dose 1-100 µM, DDE = dose-dependent effect
ACHN = experiment: Anticancer activity against human ACHN cells assessed as cell growth inhibition; type: functional, cell-based; conditions: dose 1-100 µM, DDE = dose-dependent effect
[16] = biological target: D(1A) dopamine receptor (Homo sapiens) (UniProt P21728); experiment: Binding affinity to D1 receptor (unknown origin) at 10000 nM by radioligand displacement assay relative to control
SN12C = experiment: Anticancer activity against human SN12C cells assessed as cell growth inhibition; type: functional, cell-based; conditions: dose 1-100 µM, DDE = dose-dependent effect
M14 = experiment: Anticancer activity against human M14 cells assessed as cell growth inhibition; type: functional, cell-based; conditions: dose 1-100 µM, DDE = dose-dependent effect
SW-620 = experiment: Anticancer activity against human SW-620 cells assessed as cell growth inhibition; type: functional, cell-based; conditions: dose 1-100 µM, DDE = dose-dependent effect
LOX IMVI = experiment: Anticancer activity against human LOX IMVI cells assessed as cell growth inhibition; type: functional, cell-based; conditions: dose 1-100 µM, DDE = dose-dependent effect
[17] = biological target: Alpha-1D adrenergic receptor (Homo sapiens, UniProt P25100); experiment: Binding affinity to alpha1D receptor (unknown origin) by radioligand displacement assay
SR = experiment: Anticancer activity against human SR cells assessed as cell growth inhibition; type: functional, cell-based; conditions: dose 1-100 µM, DDE = dose-dependent effect
SNB-19 = experiment: Anticancer activity against human SNB-19 cells assessed as cell growth inhibition; type: functional, cell-based; conditions: dose 1-100 µM, DDE = dose-dependent effect
[18] = mouse, in vivo, ip, 50 mg/kg, 48 h; remark: listed apart in the source
HCT-15 = experiment: Anticancer activity against human HCT-15 cells assessed as cell growth inhibition; type: functional, cell-based; conditions: dose 1-100 µM, DDE = dose-dependent effect
A498 = experiment: Anticancer activity against human A498 cells assessed as cell growth inhibition; type: functional, cell-based; conditions: dose 1-100 µM, DDE = dose-dependent effect
PC-3M [19] = experiment: Antiproliferative activity against human PC-3M cells expressing PTB/GFP fusion protein assessed as disruption of RNA synthesis marker NOPP140 at 1 uM measured after 1 hr by DAPI staining based immunofluorescence microscopy; type: functional, cell-based
Method in brief: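 50,000 PC3M cells on chamber slides were treated with 1 μM compound for 1 h at 37 °C, then fixed in 4% paraformaldehyde for 15 min, permeabilized with 0.3% Triton X-100 and blocked in 3% BSA. Primary antibodies were anti-RPA194 (1:200) and anti-NOPP140 (1:100), overnight at 4 °C, followed by secondary antibodies and DAPI mounting. Confocal images at 63×, three images of about 200 cells per group; counts of bright objects were normalized to DAPI-stained nuclei.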

[20] = mouse, in vivo, ip, 50 mg/kg, 0.5 h
PC-3 = experiment: Anticancer activity against human PC-3 cells assessed as cell growth inhibition; type: functional, cell-based; conditions: dose 1-100 µM, DDE = dose-dependent effect
[21] = biological target: Muscarinic acetylcholine receptor M5 (Homo sapiens) (UniProt P08912); experiment: Binding affinity to M5 receptor (unknown origin) at 10000 nM by radioligand displacement assay relative to control
Malme-3M = experiment: Anticancer activity against human Malme-3M cells assessed as cell growth inhibition; type: functional, cell-based; conditions: dose 1-100 µM, DDE = dose-dependent effect

Chain of Mu-type opioid receptor (Homo sapiens) (P35372 whole entry): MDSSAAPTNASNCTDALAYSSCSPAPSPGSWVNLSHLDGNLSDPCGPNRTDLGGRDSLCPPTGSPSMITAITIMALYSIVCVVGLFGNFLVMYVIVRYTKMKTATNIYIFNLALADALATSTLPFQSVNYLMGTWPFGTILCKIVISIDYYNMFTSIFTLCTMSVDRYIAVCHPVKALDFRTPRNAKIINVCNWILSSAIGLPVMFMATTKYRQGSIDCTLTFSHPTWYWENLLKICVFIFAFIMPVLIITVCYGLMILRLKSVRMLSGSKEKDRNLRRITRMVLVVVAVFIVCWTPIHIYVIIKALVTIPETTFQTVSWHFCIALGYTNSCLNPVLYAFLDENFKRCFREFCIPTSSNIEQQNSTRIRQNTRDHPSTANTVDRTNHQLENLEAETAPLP
Chain of Beta-1 adrenergic receptor (Homo sapiens) (P08588 whole entry, looked up): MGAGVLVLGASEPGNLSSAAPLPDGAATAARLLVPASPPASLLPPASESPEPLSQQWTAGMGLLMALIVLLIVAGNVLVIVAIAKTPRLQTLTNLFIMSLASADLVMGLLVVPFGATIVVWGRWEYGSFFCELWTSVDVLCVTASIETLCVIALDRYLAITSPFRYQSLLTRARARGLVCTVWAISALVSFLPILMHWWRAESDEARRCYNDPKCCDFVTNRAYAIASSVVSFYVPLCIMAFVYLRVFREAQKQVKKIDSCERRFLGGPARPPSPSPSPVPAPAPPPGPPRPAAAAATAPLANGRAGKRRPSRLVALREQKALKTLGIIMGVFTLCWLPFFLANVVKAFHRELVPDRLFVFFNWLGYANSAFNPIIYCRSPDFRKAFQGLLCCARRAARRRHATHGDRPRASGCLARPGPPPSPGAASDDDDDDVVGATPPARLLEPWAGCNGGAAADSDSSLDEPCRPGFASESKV
Chain of D(1A) dopamine receptor (Homo sapiens) (P21728 whole entry): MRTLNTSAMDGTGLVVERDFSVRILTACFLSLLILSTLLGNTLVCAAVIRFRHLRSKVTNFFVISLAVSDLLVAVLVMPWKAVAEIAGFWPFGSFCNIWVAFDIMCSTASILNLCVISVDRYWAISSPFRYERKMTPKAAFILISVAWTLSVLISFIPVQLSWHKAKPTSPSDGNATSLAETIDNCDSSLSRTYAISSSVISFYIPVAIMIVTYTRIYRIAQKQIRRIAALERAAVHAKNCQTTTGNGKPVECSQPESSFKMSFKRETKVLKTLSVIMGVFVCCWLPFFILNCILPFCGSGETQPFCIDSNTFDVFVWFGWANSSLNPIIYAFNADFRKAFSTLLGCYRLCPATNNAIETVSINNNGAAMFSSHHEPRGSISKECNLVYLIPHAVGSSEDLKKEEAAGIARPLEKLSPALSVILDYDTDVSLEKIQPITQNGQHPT
Chain of Muscarinic acetylcholine receptor M5 (Homo sapiens) (P08912 whole entry): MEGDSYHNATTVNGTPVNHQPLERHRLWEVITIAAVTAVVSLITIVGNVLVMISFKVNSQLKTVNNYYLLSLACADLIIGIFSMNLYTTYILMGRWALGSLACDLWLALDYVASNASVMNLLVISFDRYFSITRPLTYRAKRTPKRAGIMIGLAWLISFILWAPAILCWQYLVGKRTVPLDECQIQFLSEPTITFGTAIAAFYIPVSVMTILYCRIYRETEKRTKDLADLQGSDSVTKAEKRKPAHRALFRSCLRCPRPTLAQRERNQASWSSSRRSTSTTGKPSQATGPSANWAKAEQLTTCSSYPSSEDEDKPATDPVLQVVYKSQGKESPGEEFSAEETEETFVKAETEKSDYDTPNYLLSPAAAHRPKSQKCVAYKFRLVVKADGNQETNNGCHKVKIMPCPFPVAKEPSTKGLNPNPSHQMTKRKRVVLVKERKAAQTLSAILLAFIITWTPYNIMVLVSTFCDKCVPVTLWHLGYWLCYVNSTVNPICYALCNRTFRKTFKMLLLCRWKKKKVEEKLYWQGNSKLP
Chain of Alpha-2C adrenergic receptor (P18825 whole entry): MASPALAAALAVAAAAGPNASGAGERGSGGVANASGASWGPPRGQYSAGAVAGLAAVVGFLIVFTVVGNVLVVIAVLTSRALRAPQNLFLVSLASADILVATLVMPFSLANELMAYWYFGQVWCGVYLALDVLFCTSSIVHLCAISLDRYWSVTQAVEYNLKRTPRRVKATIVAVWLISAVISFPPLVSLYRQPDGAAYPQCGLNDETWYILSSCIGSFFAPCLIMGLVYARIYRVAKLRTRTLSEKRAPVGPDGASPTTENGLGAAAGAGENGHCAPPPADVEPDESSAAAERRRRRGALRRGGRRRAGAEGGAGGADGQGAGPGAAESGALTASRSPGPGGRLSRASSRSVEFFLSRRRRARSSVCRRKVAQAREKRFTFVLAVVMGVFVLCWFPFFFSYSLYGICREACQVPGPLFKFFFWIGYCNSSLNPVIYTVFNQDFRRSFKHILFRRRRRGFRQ
Chain of 5-hydroxytryptamine receptor 1A (Homo sapiens) (P08908 whole entry): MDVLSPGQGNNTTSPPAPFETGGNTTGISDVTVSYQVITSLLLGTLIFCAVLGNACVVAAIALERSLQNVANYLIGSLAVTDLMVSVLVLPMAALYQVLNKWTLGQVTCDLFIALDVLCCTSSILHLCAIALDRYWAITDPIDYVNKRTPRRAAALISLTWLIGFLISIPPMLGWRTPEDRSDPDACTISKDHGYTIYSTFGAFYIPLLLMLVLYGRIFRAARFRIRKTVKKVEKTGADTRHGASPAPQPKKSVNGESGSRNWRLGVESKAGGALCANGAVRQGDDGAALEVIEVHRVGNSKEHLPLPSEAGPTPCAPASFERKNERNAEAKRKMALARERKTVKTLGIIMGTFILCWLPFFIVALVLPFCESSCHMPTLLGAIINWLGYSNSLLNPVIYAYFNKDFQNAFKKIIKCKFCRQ
Chain of Alpha-1D adrenergic receptor (P25100 whole entry): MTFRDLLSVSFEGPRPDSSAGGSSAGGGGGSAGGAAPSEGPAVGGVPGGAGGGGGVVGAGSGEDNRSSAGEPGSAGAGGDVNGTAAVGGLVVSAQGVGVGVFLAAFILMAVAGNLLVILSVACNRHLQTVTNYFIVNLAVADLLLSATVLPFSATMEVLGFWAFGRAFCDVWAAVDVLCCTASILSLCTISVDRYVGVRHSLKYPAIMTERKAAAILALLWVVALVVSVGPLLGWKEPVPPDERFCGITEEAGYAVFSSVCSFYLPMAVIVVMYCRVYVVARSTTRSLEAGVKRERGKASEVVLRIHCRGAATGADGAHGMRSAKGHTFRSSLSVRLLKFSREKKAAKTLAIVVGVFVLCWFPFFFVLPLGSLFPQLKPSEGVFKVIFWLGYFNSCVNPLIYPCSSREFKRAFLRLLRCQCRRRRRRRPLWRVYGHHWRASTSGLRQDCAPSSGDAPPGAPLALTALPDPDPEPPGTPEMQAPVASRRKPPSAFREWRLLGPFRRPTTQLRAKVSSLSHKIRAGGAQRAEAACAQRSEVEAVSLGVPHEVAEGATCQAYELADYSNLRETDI
Chain of 5-hydroxytryptamine receptor 2B (Homo sapiens) (P41595 whole entry): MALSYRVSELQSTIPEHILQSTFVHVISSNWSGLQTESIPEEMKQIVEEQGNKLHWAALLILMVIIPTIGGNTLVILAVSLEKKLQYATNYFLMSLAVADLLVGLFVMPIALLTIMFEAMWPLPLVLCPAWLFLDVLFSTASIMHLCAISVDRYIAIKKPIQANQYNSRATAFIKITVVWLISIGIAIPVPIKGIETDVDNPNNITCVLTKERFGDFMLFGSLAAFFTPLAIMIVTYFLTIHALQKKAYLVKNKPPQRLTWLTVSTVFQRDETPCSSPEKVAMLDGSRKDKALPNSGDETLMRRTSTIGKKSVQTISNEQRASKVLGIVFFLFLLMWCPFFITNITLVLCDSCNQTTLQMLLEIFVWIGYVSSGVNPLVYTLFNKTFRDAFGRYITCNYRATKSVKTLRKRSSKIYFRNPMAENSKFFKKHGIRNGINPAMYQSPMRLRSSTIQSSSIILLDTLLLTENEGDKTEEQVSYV
Chain of Sigma intracellular receptor 2 (Q5BJF2 whole entry): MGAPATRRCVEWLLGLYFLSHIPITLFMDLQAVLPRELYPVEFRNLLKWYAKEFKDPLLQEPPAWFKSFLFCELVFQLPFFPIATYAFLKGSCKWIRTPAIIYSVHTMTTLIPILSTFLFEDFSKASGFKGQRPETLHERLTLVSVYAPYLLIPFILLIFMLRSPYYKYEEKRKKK
Chain of Beta-3 adrenergic receptor (Homo sapiens) (P13945 whole entry, looked up): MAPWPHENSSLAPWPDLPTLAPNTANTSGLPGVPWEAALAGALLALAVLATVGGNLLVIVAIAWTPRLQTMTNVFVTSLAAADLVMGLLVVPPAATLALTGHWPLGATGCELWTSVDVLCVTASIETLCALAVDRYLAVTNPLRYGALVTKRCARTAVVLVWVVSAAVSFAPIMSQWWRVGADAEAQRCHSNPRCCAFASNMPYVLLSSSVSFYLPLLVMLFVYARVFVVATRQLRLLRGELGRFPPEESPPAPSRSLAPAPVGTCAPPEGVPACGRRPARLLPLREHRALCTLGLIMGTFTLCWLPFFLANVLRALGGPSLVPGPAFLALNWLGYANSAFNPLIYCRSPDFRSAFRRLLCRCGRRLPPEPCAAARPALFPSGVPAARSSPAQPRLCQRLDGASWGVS
Chain of Sigma non-opioid intracellular receptor 1 (Homo sapiens) (Q99720 whole entry): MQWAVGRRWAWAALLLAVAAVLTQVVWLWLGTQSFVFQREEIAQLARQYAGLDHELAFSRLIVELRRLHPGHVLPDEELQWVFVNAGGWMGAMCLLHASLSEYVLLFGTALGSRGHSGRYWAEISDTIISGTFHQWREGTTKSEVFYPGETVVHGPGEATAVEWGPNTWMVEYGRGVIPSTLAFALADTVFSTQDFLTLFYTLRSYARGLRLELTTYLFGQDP

N=c1c2c(-c3ccccc3)c(-c3ccccc3)n(Cc3ccccc3)c2ncn1[C@H]1CC[C@H](O)CC1 [ML-246]
6.17 µM: Cmax [11]
active: Activity (HOP-62) Dde | Activity (MDA-MB-468) Dde | Activity (COLO 205) Dde | Activity (HCC 2998) Dde | Activity (RXF 393) Dde | Activity (NCI-H322M) Dde | Activity (PC-3M [15]) | Activity (NCI/ADR-RES) Dde | Activity (ACHN) Dde | Activity (SN12C) Dde | Activity (M14) Dde | Activity (SW-620) Dde | Activity (LOX IMVI) Dde | Activity (SR) Dde | Activity (SNB-19) Dde | Activity (HCT-15) Dde | Activity (A498) Dde | Activity (PC-3M [19]) | Activity (PC-3) Dde | Activity (Malme-3M) Dde
2 h: half-life at 1 h [6]
231.77 µM·h: AUC [2]
610 nM: IC50 (PC-3M [1])
244 nM: Ki [4]
20.3 µM: Cmax [20]
0.5 h: Tmax [12]
3260 nM: Ki [17]
< 50%: Activity [5] | Activity [7] | Activity [8] | Activity [9] | Activity [10] | Activity [13] | Activity [14] | Activity [16] | Activity [21]
0.273 h: beta t1/2 [18]
1210 nM: Ki [3]
